Results reported in ChEMBL document CHEMBL1128736, “Synthesis and anti-HIV activity of [AZT]-[TSAO-T] and [AZT]-[HEPT] dimers as potential multifunctional inhibitors of HIV-1 reverse transcriptase” (J Med Chem, 1995).

What was measured:
Format in all cases: functional, organism-based
[1] = test system: Human immunodeficiency virus 2; experiment: Inhibitory effect against HIV-2 replication in CEM /TK-(thymidine kinase deficient) cells.; details: Human immunodeficiency virus 2, CCRF-CEM
How it was run: (§1)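 CEM cells (4×10^5/mL; wild-type CEM/0 or thymidine kinase-deficient CEM/TK⁻) infected with HIV-1 or HIV-2 (ROD) at ~100 CCID50/mL, then mixed 1:1 with serial compound dilutions. After 4 days, virus-induced giant cell formation was scored microscopically. EC50 is the concentration inhibiting virus-induced cytopathicity by 50%.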

[2] = test system: Human immunodeficiency virus 1; experiment: Inhibitory effect against HIV-1 replication in CEM cells.; details: Human immunodeficiency virus 1, CCRF-CEM; how it was run: as §1
[3] = test system: Human immunodeficiency virus 2; experiment: Inhibitory effect against HIV-2 replication in CEM cells.; details: Human immunodeficiency virus 2, CCRF-CEM; how it was run: as §1

Row | SMILES | EC50 [1] [µM] | EC50 [2] [nM] | EC50 [3] [µM]
1 | Cc1cn([C@@H]2O[C@H](CO[Si](C)(C)C(C)(C)C)[C@@]3(OS(=O)(=O)C=C3N)[C@H]2O[Si](C)(C)C(C)(C)C)c(=O)n(CCCn2c(=O)c(C)cn([C@H]3C[C@H](N=[N+]=[N-])[C@@H](CO)O3)c2=O)c1=O | > 100 | 100 | > 100
2 | Cc1cn([C@@H]2O[C@H](CO[Si](C)(C)C(C)(C)C)[C@@]3(OS(=O)(=O)C=C3N)[C@H]2O[Si](C)(C)C(C)(C)C)c(=O)n(CCCCCCCCCBr)c1=O | > 1 | > 1000 | > 1
3 | Cc1cn(C2CC(N=[N+]=[N-])C(CO)O2)c(=O)n(CCCCCBr)c1=O (stereo not drawn) | > 10 | > 50000 | > 50
4 | Cc1cn([C@@H]2O[C@H](CO[Si](C)(C)C(C)(C)C)[C@@]3(OS(=O)(=O)C=C3N)[C@H]2O[Si](C)(C)C(C)(C)C)c(=O)n(CCCCCCCn2c(=O)c(C)cn([C@H]3C[C@H](O)[C@@H](CO)O3)c2=O)c1=O | – | 220 | > 4
5 | Cc1cn([C@@H]2O[C@H](CO[Si](C)(C)C(C)(C)C)[C@@]3(OS(=O)(=O)C=C3N)[C@H]2O[Si](C)(C)C(C)(C)C)c(=O)n(CCCCCn2c(=O)c(C)cn([C@H]3C[C@H](N=[N+]=[N-])[C@@H](CO)O3)c2=O)c1=O | > 100 | 220 | > 100
6 | Cc1cn([C@@H]2O[C@H](CO[Si](C)(C)C(C)(C)C)[C@@]3(OS(=O)(=O)C=C3N)[C@H]2O[Si](C)(C)C(C)(C)C)c(=O)n(CCCBr)c1=O | – | 110 | > 100
7 | Cc1cn(C2CC(N=[N+]=[N-])C(CO)O2)c(=O)n(CCCBr)c1=O (stereo not drawn) | – | > 50000 | > 50
8 | Cc1c(Sc2ccccc2)n(COCCO)c(=O)n(CCCCCCCBr)c1=O | > 8 | > 8000 | > 8
9 | Cc1cn([C@@H]2O[C@H](CO[Si](C)(C)C(C)(C)C)[C@@]3(OS(=O)(=O)C=C3N)[C@H]2O[Si](C)(C)C(C)(C)C)c(=O)n(CCCCCCn2c(=O)c(C)cn([C@H]3C[C@H](O)[C@@H](CO)O3)c2=O)c1=O | – | 550 | > 4
10 | Cc1c(Sc2ccccc2)n(COCCO)c(=O)n(CCCCCCBr)c1=O | > 8 | – | –
11 | Cc1cn(C2CC(N=[N+]=[N-])C(CO)O2)c(=O)n(CCCCCCn2c(=O)c(C)c(Sc3ccccc3)n(COCCO)c2=O)c1=O (stereo not drawn) | > 5 | > 5000 | > 5
12 | Cc1cn([C@@H]2O[C@H](CO[Si](C)(C)C(C)(C)C)[C@@]3(OS(=O)(=O)C=C3N)[C@H]2O[Si](C)(C)C(C)(C)C)c(=O)n(CCCCCCCn2c(=O)c(C)cn([C@H]3C[C@H](N=[N+]=[N-])[C@@H](CO)O3)c2=O)c1=O | – | 1580 | > 100
13 | Cc1cn([C@@H]2O[C@H](CO[Si](C)(C)C(C)(C)C)[C@@]3(OS(=O)(=O)C=C3N)[C@H]2O[Si](C)(C)C(C)(C)C)c(=O)n(CCCCCCCCBr)c1=O | > 1 | > 1000 | > 1
14 | Cc1cn([C@H]2C[C@H](O)[C@@H](CO)O2)c(=O)n(CCCCCCCBr)c1=O | > 10 | > 10000 | > 10
15 | Cc1cn([C@@H]2O[C@H](CO[Si](C)(C)C(C)(C)C)[C@@]3(OS(=O)(=O)C=C3N)[C@H]2O[Si](C)(C)C(C)(C)C)c(=O)n(CCCCCCCBr)c1=O | > 5 | 790 | > 1
16 | Cc1cn([C@@H]2O[C@H](CO[Si](C)(C)C(C)(C)C)[C@@]3(OS(=O)(=O)C=C3N)[C@H]2O[Si](C)(C)C(C)(C)C)c(=O)n(CCCCCCn2c(=O)c(C)cn([C@H]3C[C@H](N=[N+]=[N-])[C@@H](CO)O3)c2=O)c1=O | > 100 | 210 | > 100

Row | SMILES | EC50 [1] [µM] | EC50 [2] [nM] | EC50 [3] [µM]
17 | Cc1cn([C@@H]2O[C@H](CO[Si](C)(C)C(C)(C)C)C3(OS(=O)(=O)C=C3N)[C@H]2O[Si](C)(C)C(C)(C)C)c(=O)[nH]c1=O (stereo partly drawn) | > 6 | 50 | > 6
18 | Cc1cn(C2CC(N=[N+]=[N-])C(CO)O2)c(=O)n(CCCCCCCCBr)c1=O (stereo not drawn) | > 8 | > 8000 | > 8
19 | Cc1cn([C@@H]2O[C@H](CO[Si](C)(C)C(C)(C)C)[C@@]3(OS(=O)(=O)C=C3N)[C@H]2O[Si](C)(C)C(C)(C)C)c(=O)n(CCCn2c(=O)c(C)cn([C@H]3C[C@H](O)[C@@H](CO)O3)c2=O)c1=O | > 4 | 60 | > 4
20 | Cc1cn([C@@H]2O[C@H](CO[Si](C)(C)C(C)(C)C)[C@@]3(OS(=O)(=O)C=C3N)[C@H]2O[Si](C)(C)C(C)(C)C)c(=O)n(CCCCCCCCn2c(=O)c(C)cn([C@H]3C[C@H](N=[N+]=[N-])[C@@H](CO)O3)c2=O)c1=O | – | 1560 | > 100
21 | Cc1cn(C2CC(N=[N+]=[N-])C(CO)O2)c(=O)n(CCCCCCBr)c1=O (stereo not drawn) | > 45 | – | –
22 | Cc1c(Sc2ccccc2)n(COCCO)c(=O)[nH]c1=O [HEPT] | > 100 | – | > 100
23 | Cc1cn([C@@H]2O[C@H](CO[Si](C)(C)C(C)(C)C)[C@@]3(OS(=O)(=O)C=C3N)[C@H]2O[Si](C)(C)C(C)(C)C)c(=O)n(CCCCn2c(=O)c(C)cn([C@H]3C[C@H](N=[N+]=[N-])[C@@H](CO)O3)c2=O)c1=O | > 100 | 200 | > 100
24 | Cc1cn([C@@H]2O[C@H](CO[Si](C)(C)C(C)(C)C)[C@@]3(OS(=O)(=O)C=C3N)[C@H]2O[Si](C)(C)C(C)(C)C)c(=O)n(CCCCCCCCCn2c(=O)c(C)cn([C@H]3C[C@H](N=[N+]=[N-])[C@@H](CO)O3)c2=O)c1=O | > 100 | 15300 | > 100
25 | Cc1cn([C@H]2C[C@H](O)[C@@H](CO)O2)c(=O)n(CCCCCCCn2c(=O)c(C)c(Sc3ccccc3)n(COCCO)c2=O)c1=O | – | > 30000 | > 30
26 | Cc1cn(C2CC(N=[N+]=[N-])C(CO)O2)c(=O)n(CCCCCCCCCBr)c1=O (stereo not drawn) | > 8 | > 8000 | > 8
27 | Cc1cn([C@H]2C[C@H](N=[N+]=[N-])[C@@H](CO)O2)c(=O)[nH]c1=O [ZIDOVUDINE] | > 35 | 11 | 0.011
28 | Cc1cn(C2CC(N=[N+]=[N-])C(CO)O2)c(=O)n(CCCCCCCn2c(=O)c(C)c(Sc3ccccc3)n(COCCO)c2=O)c1=O (stereo not drawn) | – | > 5000 | > 5
29 | Cc1cn([C@@H]2O[C@H](CO[Si](C)(C)C(C)(C)C)[C@@]3(OS(=O)(=O)C=C3N)[C@H]2O[Si](C)(C)C(C)(C)C)c(=O)n(CCCCCCBr)c1=O | – | 470 | > 25
30 | Cc1cn([C@H]2C[C@H](O)[C@@H](CO)O2)c(=O)[nH]c1=O [DOXRIBTIMINE] | > 40 | > 40000 | > 40
31 | Cc1cn([C@H]2C[C@H](O)[C@@H](CO)O2)c(=O)n(CCCCCCn2c(=O)c(C)c(Sc3ccccc3)n(COCCO)c2=O)c1=O | – | 79000 | > 30
